Results: publication PMC11865470 (Communications Biology, 2025)

Assays:
Type in all cases: cell-based
Otop1 channels = Otop1 channels (Mus musculus, UniProt Q80VM9); experiment: patch-clamp, pH 8.5-evoked Otop1 currents with preincubated HIMOP; details: 10 μM, preincubated at pH 7.4 for 2 min; 0 mV
Method in brief: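 Mouse Otop1 was expressed with EGFP in PAC-knockout HEK293T cells and whole-cell recorded with Cs-aspartate pipette solution (pH 7.3). Test compound was preincubated with cells at pH 7.4 (NMDG-Cl bath, 10 mM HEPES) for 2 min, then pH 8.5 stimulus applied (NMDG-Cl bath, 10 mM Tris).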

[1] = biological target: T1, mouse Otop1 (mOtop1) channels (Mus musculus, UniProt Q80VM9); experiment: whole-cell patch-clamp, peak currents: current density and "on-cell" analysis; details: for effect on mOtop1 current density: 10 μM
T1 sequence (Q80VM9 1-600): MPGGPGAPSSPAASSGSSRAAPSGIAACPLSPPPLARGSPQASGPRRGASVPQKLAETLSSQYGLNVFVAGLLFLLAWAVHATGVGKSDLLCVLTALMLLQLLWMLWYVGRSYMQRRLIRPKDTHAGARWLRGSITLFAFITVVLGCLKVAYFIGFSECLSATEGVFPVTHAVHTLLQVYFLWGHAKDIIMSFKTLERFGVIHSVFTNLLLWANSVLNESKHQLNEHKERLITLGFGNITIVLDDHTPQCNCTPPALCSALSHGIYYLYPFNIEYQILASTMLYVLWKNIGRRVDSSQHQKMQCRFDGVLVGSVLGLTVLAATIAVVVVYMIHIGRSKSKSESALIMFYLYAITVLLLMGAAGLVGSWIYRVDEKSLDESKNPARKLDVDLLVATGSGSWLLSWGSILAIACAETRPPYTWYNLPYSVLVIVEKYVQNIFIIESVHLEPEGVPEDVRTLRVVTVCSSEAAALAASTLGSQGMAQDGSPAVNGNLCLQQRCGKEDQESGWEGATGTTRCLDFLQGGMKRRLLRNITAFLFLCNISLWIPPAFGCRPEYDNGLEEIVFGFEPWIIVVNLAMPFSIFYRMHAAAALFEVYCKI

[2] = biological target: T1, mouse Otop1 (mOtop1) channels; details: 10 μM MFaN; pH 5.5
[3] = biological target: T1, mouse Otop1 (mOtop1) channels; experiment: activation time constant; details: 10 μM; before or concurrently with pH 5.5 stimulus
[4] = biological target: T1, mouse Otop1 (mOtop1) channels; experiment: reversal potential; details: 10 μM; pH 5.5; bath NMDG+, Na+, K+ or Cs+
mOtop1 E226A = mOtop1 E226A (Mus musculus, UniProt Q80VM9, E226A); experiment: patch-clamp, mOtop1 mutant; details: 10 μM; pH 5.5
Method in brief: (§1)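 Alanine-substituted mOtop1 mutants were co-transfected (2.5 μg channel plus 0.5 μg EGFP plasmid, Lipofectamine 2000) into PAC-knockout HEK293T cells. Whole-cell recording 16–24 h after seeding on PLL coverslips. Pipette (mM): 120 Cs-aspartate, 15 CsCl, 2 Mg-ATP, 5 EGTA, 2.4 CaCl2, 10 HEPES, pH 7.3. Bath (mM): 160 NMDG-Cl, 2 CaCl2, 10 MES, pH 5.5, with 10 μM test compound. Response compared with wild-type mOtop1.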

mOtop1 E229A = mOtop1 E229A (Mus musculus, UniProt Q80VM9, E229A); experiment: patch-clamp, mOtop1 mutant; details: 10 μM; pH 5.5
Method in brief: as §1

mOtop1 T233A = mOtop1 T233A (Mus musculus, UniProt Q80VM9, T233A); experiment: patch-clamp, mOtop1 mutant; details: 10 μM; pH 5.5
Method in brief: as §1

mOtop1 T240A = mOtop1 T240A (Mus musculus, UniProt Q80VM9, T240A); experiment: patch-clamp, mOtop1 mutant; details: 10 μM; pH 5.5
Method in brief: as §1

mOtop1 I241A = mOtop1 I241A (Mus musculus, UniProt Q80VM9, I241A); experiment: patch-clamp, mOtop1 mutant; details: 10 μM; pH 5.5
Method in brief: as §1

mOtop1 D244A = mOtop1 D244A (Mus musculus, UniProt Q80VM9, D244A); experiment: patch-clamp, mOtop1 mutant; details: 10 μM; pH 5.5
Method in brief: as §1

mOtop1 H246A = mOtop1 H246A (Mus musculus, UniProt Q80VM9, H246A); experiment: patch-clamp, mOtop1 mutant; details: 10 μM; pH 5.5
Method in brief: as §1

mOtop1 R554N = mOtop1 R554N (Mus musculus, UniProt Q80VM9, R554N); experiment: patch-clamp, mOtop1 mutant; details: Fig 5G, H
mOtop1 R554Q = mOtop1 R554Q (Mus musculus, UniProt Q80VM9, R554Q); experiment: patch-clamp, mOtop1 mutant; details: Fig 5G, H
mOtop1 R554C = mOtop1 R554C (Mus musculus, UniProt Q80VM9, R554C); experiment: patch-clamp, mOtop1 mutant; details: Fig 5G, H
mOtop1 R554E = mOtop1 R554E (Mus musculus, UniProt Q80VM9, R554E); experiment: patch-clamp, mOtop1 mutant; details: Fig 5G, H
mOtop1 R554K = mOtop1 R554K (Mus musculus, UniProt Q80VM9, R554K); experiment: patch-clamp, mOtop1 mutant; details: Fig 5G, H
mOtop1 R554H = mOtop1 R554H (Mus musculus, UniProt Q80VM9, R554H); experiment: patch-clamp, mOtop1 mutant; details: Fig 5G, H
Sequence of mOtop1 R554H (Q80VM9 whole entry R554H): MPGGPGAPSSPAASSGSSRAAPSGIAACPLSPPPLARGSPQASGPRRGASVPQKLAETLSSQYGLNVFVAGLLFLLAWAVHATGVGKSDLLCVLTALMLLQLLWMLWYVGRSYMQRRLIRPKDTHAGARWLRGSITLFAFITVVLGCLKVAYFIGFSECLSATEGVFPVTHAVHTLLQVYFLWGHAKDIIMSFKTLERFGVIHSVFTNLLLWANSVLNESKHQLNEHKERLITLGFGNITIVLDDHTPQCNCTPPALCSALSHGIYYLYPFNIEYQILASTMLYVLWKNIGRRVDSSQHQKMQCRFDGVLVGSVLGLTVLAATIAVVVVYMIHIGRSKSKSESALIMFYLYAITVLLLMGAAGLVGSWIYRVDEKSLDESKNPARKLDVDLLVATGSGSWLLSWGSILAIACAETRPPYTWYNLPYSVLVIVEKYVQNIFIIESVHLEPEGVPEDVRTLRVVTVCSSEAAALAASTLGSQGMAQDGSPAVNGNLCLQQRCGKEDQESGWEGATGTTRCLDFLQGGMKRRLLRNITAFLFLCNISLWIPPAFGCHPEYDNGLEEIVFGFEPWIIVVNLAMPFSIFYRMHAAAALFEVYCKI

Sequence of mOtop1 E226A (Q80VM9 whole entry E226A): as the sequence (Q80VM9 whole entry R554H) above, with E226A, H554R counted along it
Sequence of mOtop1 R554Q (Q80VM9 whole entry R554Q): as the sequence (Q80VM9 whole entry R554H) above, with H554Q counted along it
Sequence of mOtop1 R554N (Q80VM9 whole entry R554N): as the sequence (Q80VM9 whole entry R554H) above, with H554N counted along it
Sequence of mOtop1 R554C (Q80VM9 whole entry R554C): as the sequence (Q80VM9 whole entry R554H) above, with H554C counted along it
Sequence of mOtop1 T233A (Q80VM9 whole entry T233A): as the sequence (Q80VM9 whole entry R554H) above, with T233A, H554R counted along it
Sequence of mOtop1 E229A (Q80VM9 whole entry E229A): as the sequence (Q80VM9 whole entry R554H) above, with E229A, H554R counted along it
Sequence of mOtop1 I241A (Q80VM9 whole entry I241A): as the sequence (Q80VM9 whole entry R554H) above, with I241A, H554R counted along it
Sequence of mOtop1 D244A (Q80VM9 whole entry D244A): as the sequence (Q80VM9 whole entry R554H) above, with D244A, H554R counted along it
Sequence of mOtop1 T240A (Q80VM9 whole entry T240A): as the sequence (Q80VM9 whole entry R554H) above, with T240A, H554R counted along it
Sequence of mOtop1 H246A (Q80VM9 whole entry H246A): as the sequence (Q80VM9 whole entry R554H) above, with H246A, H554R counted along it
Sequence of mOtop1 R554E (Q80VM9 whole entry R554E): as the sequence (Q80VM9 whole entry R554H) above, with H554E counted along it
Sequence of mOtop1 R554K (Q80VM9 whole entry R554K): as the sequence (Q80VM9 whole entry R554H) above, with H554K counted along it

| SMILES | effect on pH 8.5-evoked Otop1 currents (Otop1 channels) | EC50 [1] [µM] | effect on mOtop1 current density ([1]; pH 5.5, Fig 4A) | effect on mOtop1 current density ([1]; pHs ranging from 4.5 to 6.0) | effect on inhibition of mOtop1 by Zn2+ [2] | effect on the activation rate of mOtop1 channels [3] | effect on Vrev of the mOtop1 channel [4] | response of mutant to MFaN compared to wild-type mOtop1 (mOtop1 E226A) | response of mutant to MFaN compared to wild-type mOtop1 (mOtop1 E229A) | response of mutant to MFaN compared to wild-type mOtop1 (mOtop1 T233A) | response of mutant to MFaN compared to wild-type mOtop1 (mOtop1 T240A) | response of mutant to MFaN compared to wild-type mOtop1 (mOtop1 I241A) | response of mutant to MFaN compared to wild-type mOtop1 (mOtop1 D244A) | response of mutant to MFaN compared to wild-type mOtop1 (mOtop1 H246A) | effect of mutation on MFaN's potentiation effect vs WT mOtop1 (mOtop1 R554N) | effect of mutation on MFaN's potentiation effect vs WT mOtop1 (mOtop1 R554Q) | effect of mutation on MFaN's potentiation effect vs WT mOtop1 (mOtop1 R554C) | effect of mutation on MFaN's potentiation effect vs WT mOtop1 (mOtop1 R554E) | effect of mutation on MFaN's potentiation effect vs WT mOtop1 (mOtop1 R554K) | effect of mutation on MFaN's potentiation effect vs WT mOtop1 (mOtop1 R554H) |
| --- | --- | --- | --- | --- | --- | --- | --- | --- | --- | --- | --- | --- | --- | --- | --- | --- | --- | --- | --- | --- |
| CC(C)c1noc2ncc(C(=O)c3ccccc3O)cc12 [HIMOP, (2-hydroxyphenyl)-(3-propan-2-yl-5-isoxazolo[5,4-b]pyridinyl)methanone] | significantly enhanced |  |  |  |  |  |  |  |  |  |  |  |  |  |  |  |  |  |  |  |
| Cc1ccc(C(=O)Nc2ccc3ccccc3c2)o1 [MFaN, 5-methyl-N-2-naphthyl-2-furamide] |  | 9.2 ± 0.6 | significantly increased | significantly increased | without affecting | had no effect | did not change | markedly reduced | significantly enhanced | markedly reduced | markedly reduced | markedly reduced | markedly reduced | significantly enhanced | eliminated | eliminated | eliminated | eliminated | did not affect | reduced |
